Data published in ChEMBL document CHEMBL1126026, “Synthesis and biological activity of new dimers in the 7H-pyrido[4,3-c] carbazole antitumor series” (1992).
The source made the active and inactive calls. No cut-off for these calls is given here.

Experiments:
Mus musculus [1] = species: Mus musculus; assay: Increase in life span, expressed as treated by control was determined in DBA2 mice inoculated with L1210 cells; NM denotes not measurable due to weak solubility; type: functional, organism-based
How it was run: (§1)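 DBA2 mice were inoculated with 10⁵ L1210 cells and treated. Increase in life span was reported as mean survival of treated over control × 100. Significance was assessed by Student's test.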

L1210 [2] = assay: Dose required to inhibit the cloning efficacy of L1210 cells to a factor of 0.37 after 24-h exposure to the compound; type: functional, Mus musculus
How it was run: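 Exponentially growing L1210 cells were exposed to a range of drug concentrations for 24 h, then assessed by cloning. The dose reducing cloning efficiency to a factor of 0.37 was determined.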

L1210 [3] = assay: Dose required to inhibit growth of L1210 cells after 24-h exposure to the compound; type: functional; settings: Mus musculus, L1210, 24 h; read-out: ED50 (the source's name)
How it was run: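 Exponentially growing L1210 cells were exposed to a range of drug concentrations for 24 h. The dose giving 50% growth inhibition was determined.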

Nucleic Acid = assay: Affinity constant against calf thymus DNA; NM denotes not measurable due to weak solubility; type: nucleic-acid assay; settings: Bos taurus
How it was run: (§2)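 Fluorescence competition assay with ethidium dimer at 25 °C in 0.1 M Tris-HCl, 0.1 M NaCl buffer, pH 7.4. Calf thymus DNA (1.6 × 10⁻⁶ M base pairs) was equilibrated with ethidium dimer for 24 h, then measured with varied drug concentrations. Excitation was 540 nm and emission 610 nm. Bound dye per base pair was derived by the Gaugain method. Ka was fitted from computed versus experimental displacement curves.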

Mus musculus [4] = species: Mus musculus; assay: Maximal tolerated dose against DBA2 mice inoculated with L1210 cells was determined; type: functional
Mus musculus [5] = species: Mus musculus; assay: Increase in life span, expressed as treated by control was determined in DBA2 mice inoculated with L1210 cells; NS denotes not significant; type: functional, organism-based; how it was run: as §1
Calf thymus DNA = assay: Affinity constant for calf thymus DNA; type: nucleic-acid assay; settings: Bos taurus; how it was run: as §2
Mus musculus [6] = species: Mus musculus; assay: Optimal dose required against DBA2 mice inoculated with L1210 cells; type: functional
How it was run: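 DBA2 mice were inoculated with 10⁵ L1210 cells. The optimal dose (mg/kg) was the dose giving the greatest increase in life time of treated mice relative to controls.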

Mus musculus [7] = species: Mus musculus; assay: Increase in life span, expressed as treated by control was determined in DBA2 mice inoculated with L1210 cells; type: functional
How it was run: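 DBA2 mice inoculated with 10⁵ L1210 leukemia cells and treated with compound. Read-out was increase in life span as T/C × 100, the mean % survival of treated over control animals. Significance was tested by Student's test. Optimal dose in mg/kg was the dose that most extended the life time of treated mice.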

Row | Compound | T/C (Mus musculus [1]) | ED37 (L1210 [2]) [µM] | EC50 (L1210 [3]) [nM] | Ka (Nucleic Acid) | MTD (Mus musculus [4]) [mg/kg] | T/C (Mus musculus [5]) | Ka (Calf thymus DNA) [M⁻¹] | OD (Mus musculus [6]) [mg/kg] | T/C (Mus musculus [7]) [%]
1 | COc1ccc2[nH]c3c(CNC(=O)[C@@H](N)CCC(=O)O)cc4cc[n+](CCN5CCC(C6CCN(CC[n+]7ccc8cc(CNC(=O)[C@@H](N)CCC(=O)O)c9[nH]c%10ccc(OC)cc%10c9c8c7)CC6)CC5)cc4c3c2c1.CS(=O)(=O)O.CS(=O)(=O)O.CS(=O)(=O)[O-].CS(=O)(=O)[O-] | Not measurable | >0.58 | 460 | Not measurable | – | – | – | – | –
2 | COc1ccc2c(c1)c1c3c(ccc1n2C)CCN(CCN1CCC(C2CCN(CCN4CCc5ccc6c(c5C4)c4cc(OC)ccc4n6C)CC2)CC1)C3.CS(=O)(=O)O.CS(=O)(=O)O | – | 0.6 | 660 | – | 10 | inactive | 4e+07 | 10 | –
3 | COc1ccc2[nH]c3c(CNC(=O)[C@]4(O)O[C@H](CO)[C@H](O)[C@H]4O)cc4cc[n+](CCN5CCC(C6CCN(CC[n+]7ccc8cc(CNC(=O)[C@]9(O)O[C@H](CO)[C@H](O)[C@H]9O)c9[nH]c%10ccc(OC)cc%10c9c8c7)CC6)CC5)cc4c3c2c1 | – | – | 2150 | – | – | – | 3e+06 | – | –
4 | COc1ccc2[nH]c3c(CN)cc4cc[n+](CCN5CCC(C6CCN(CC[n+]7ccc8cc(CN)c9[nH]c%10ccc(OC)cc%10c9c8c7)CC6)CC5)cc4c3c2c1.CS(=O)(=O)O.CS(=O)(=O)O.CS(=O)(=O)[O-].CS(=O)(=O)[O-] | – | 0.066 | 57 | – | 20 | inactive | 2e+07 | 10 | –
5 | COc1ccc2[nH]c3c(C)cc4cc[n+](CCN5CCC(C6CCN(CC[n+]7ccc8cc(C)c9[nH]c%10ccc(OC)cc%10c9c8c7)CC6)CC5)cc4c3c2c1.CS(=O)(=O)O.CS(=O)(=O)O.CS(=O)(=O)[O-].CS(=O)(=O)[O-] | – | 0.1 | 370 | – | 11 | – | 5e+08 | 7 | 172
6 | COc1ccc2[nH]c3c(C(=O)O)cc4cc[n+](CCN5CCC(C6CCN(CC[n+]7ccc8cc(C(=O)O)c9[nH]c%10ccc(OC)cc%10c9c8c7)CC6)CC5)cc4c3c2c1.CS(=O)(=O)O.CS(=O)(=O)O.CS(=O)(=O)[O-].CS(=O)(=O)[O-] | Not measurable | >0.8 | > 800 | – | – | – | 250000 | – | –
7 | COc1ccc2c(c1)c1c3c[n+](C)ccc3ccc1n2CCN1CCC(C2CCN(CCn3c4ccc(OC)cc4c4c5c[n+](C)ccc5ccc43)CC2)CC1.CS(=O)(=O)O.CS(=O)(=O)O.CS(=O)(=O)[O-].CS(=O)(=O)[O-] | – | – | 900 | – | 5 | – | > 1e+09 | 5 | 134
8 | COc1ccc2[nH]c3ccc4cc[n+](CCN5CCC(C6CCN(CC[n+]7ccc8ccc9[nH]c%10ccc(OC)cc%10c9c8c7)CC6)CC5)cc4c3c2c1.[Cl-].[Cl-] [DITERCALINIUM CHLORIDE] | – | 0.024 | 190 | – | 10 | – | – | 10 | 182
9 | COc1ccc2c(c1)c1c3cnccc3ccc1n2CCN1CCC(C2CCN(CCn3c4ccc(OC)cc4c4c5cnccc5ccc43)CC2)CC1.CS(=O)(=O)O.CS(=O)(=O)O | – | – | 600 | – | 10 | inactive | 1e+07 | 10 | –
10 | COc1ccc2[nH]c3ccc4cc[n+](CCN5CCC(C6CCN(CC[n+]7ccc8ccc9[nH]c%10ccc(OC)cc%10c9c8c7)CC6)CC5)cc4c3c2c1 | – | – | – | – | – | – | 1e+07 | – | –
11 | COc1ccc2[nH]c3ccc4cc[n+](CCN5CCC(C6CCN(CC[n+]7ccc8ccc9[nH]c%10ccc(OC)cc%10c9c8c7)CC6)CC5)cc4c3c2c1.CS(=O)(=O)O.CS(=O)(=O)O.CS(=O)(=O)[O-].CS(=O)(=O)[O-] | – | 0.02 | – | – | 10 | – | – | 10 | 182
12 | COc1ccc2[nH]c3c(C(=O)NCCN4CCC(C5CCN(CCNC(=O)c6cc7ccncc7c7c6[nH]c6ccc(OC)cc67)CC5)CC4)cc4ccncc4c3c2c1 | – | 30 | 11000 | – | 10 | inactive | 2e+08 | 10 | –
